In ChEMBL document CHEMBL1123665, “Substituted (aryloxy)alkanoic acids as antagonists of slow-reacting substance of anaphylaxis” (J Med Chem, 1987):
Calls of active or inactive are those of the source. The rule behind the calls is not given here.

Tests used:
[1] = target: Cysteinyl leukotriene receptor (Cavia porcellus); experiment: In vitro inhibition of SRS-A-induced contractions in guinea pig ileum
[2] = system: Cavia porcellus; experiment: In vivo inhibition of leukotriene-induced bronchoconstriction in guinea pigs following 10 mg/kg i.v. administration.; assay type: functional; details: route intravenous
Procedure, shortened: (§1)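 Male Hartley guinea pigs (400–600 g) were anesthetized with urethane 2 g/kg i.p. and given propranolol 0.1 mg/kg i.v. 5 min before challenge. After succinylcholine 1.2 mg/kg i.v., animals were ventilated at 40 breaths/min with 4.0 cm3 stroke volume. Drug (10 mg/kg) or vehicle went via jugular cannula 30 s before LTE 25 μg/kg i.v. Tracheal pressure change gave % inhibition (3 control, 5 treated).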

[3] = system: Cavia porcellus; experiment: In vivo inhibition of leukotriene-induced bronchoconstriction in guinea pigs, was determined, by administering compound by aerosol route, after 7 min; assay type: functional, organism-based
Procedure, shortened: (§2)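 Duration of aerosol protection was measured in anesthetized, propranolol-pretreated male guinea pigs. Each inhaled a 1% neutralized aqueous drug solution by ultrasonic nebulizer for 5 min. LTE i.v. challenge followed after 30 s or 5, 10, 30, 60 or 90 min. Tracheal pressure change gave % inhibition (3 control, 5 treated). Duration is the time at which inhibition fell to 40%.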

[4] = species: Cavia porcellus; experiment: Inhibitory potency against leukotriene E4 (LTE) induced bronchoconstriction in guinea pigs.; assay type: functional, organism-based
Procedure, shortened: (§3)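 Anesthetized male guinea pigs were pretreated with propranolol 0.1 mg/kg i.v. and monitored by tracheal pressure. Maximally constrictory i.v. challenges were LTC 50 μg/kg, LTD 50 μg/kg, LTE 25 μg/kg, PAF 10 μg/kg and histamine 50 μg/kg. Dosing, group sizes and % inhibition calculation were otherwise as for the LTE protocol.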

[5] = species: Cavia porcellus; experiment: Inhibitory potency against leukotriene C4 (LTC) induced bronchoconstriction in guinea pigs.; assay type: functional, organism-based
Procedure, shortened: as §3

[6] = species: Cavia porcellus; experiment: Inhibitory potency against histamine induced bronchoconstriction in guinea pigs.; assay type: functional, organism-based
Procedure, shortened: as §3

[7] = species: Cavia porcellus; experiment: Inhibitory potency against platelet activating factor (PAF) induced bronchoconstriction in guinea pigs.; assay type: functional, organism-based
Procedure, shortened: as §3

[8] = system: Cavia porcellus; experiment: In vivo inhibition of leukotriene-induced bronchoconstriction in guinea pigs, was determined, by administering compound by aerosol route, after 46 min; assay type: functional, organism-based
Procedure, shortened: as §2

[9] = species: Cavia porcellus; experiment: Inhibitory potency against leukotriene D4 (LTD) induced bronchoconstriction in guinea pigs.; assay type: functional, organism-based
Procedure, shortened: as §3

[10] = system: Cavia porcellus; experiment: In vivo inhibition of leukotriene-induced bronchoconstriction in guinea pigs, was determined, by administering compound by aerosol route, after 25 min; assay type: functional, organism-based
Procedure, shortened: as §2

[11] = system: Cavia porcellus; experiment: In vivo inhibition of leukotriene-induced bronchoconstriction in guinea pigs, was determined, by administering compound by aerosol route, after 9 min; assay type: functional, organism-based
Procedure, shortened: as §2

[12] = system: Cavia porcellus; experiment: In vivo inhibition of leukotriene-induced bronchoconstriction in guinea pigs, was determined, by administering compound by aerosol route, after 15 min; assay type: functional, organism-based
Procedure, shortened: as §2

[13] = system: Cavia porcellus; experiment: In vivo inhibition of leukotriene-induced bronchoconstriction in guinea pigs, was determined, by administering compound by aerosol route, after 55 min; assay type: functional, organism-based
Procedure, shortened: as §2

[14] = system: Cavia porcellus; experiment: In vivo inhibition of leukotriene-induced bronchoconstriction in guinea pigs, was determined, by administering compound by aerosol route; assay type: functional, organism-based
Procedure, shortened: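 Urethane-anesthetized male guinea pigs were given propranolol 0.1 mg/kg i.v. 5 min before aerosol. Spontaneously breathing animals inhaled an NaOH-neutralized aqueous drug solution (varied % w/v) or distilled water for 5 min from an ultrasonic nebulizer, then were challenged with i.v. LTE. Tracheal pressure change was compared across 3 control and 5 treated animals. IC50 came from log concentration–response regression over ≥3 concentrations in the 10–90% range.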

[15] = system: Cavia porcellus; experiment: In vivo inhibition of leukotriene-induced bronchoconstriction in guinea pigs, was determined, by administering compound by aerosol route, after 37 min; assay type: functional, organism-based
Procedure, shortened: as §2

[16] = system: Cavia porcellus; experiment: In vivo inhibition of leukotriene-induced bronchoconstriction in guinea pigs, was determined, by administering compound by aerosol route, after 22 min; assay type: functional, organism-based
Procedure, shortened: as §2

[17] = system: Cavia porcellus; experiment: In vivo inhibition of leukotriene-induced bronchoconstriction in guinea pigs, was determined, by administering compound by aerosol route, after 42 min; assay type: functional, organism-based
Procedure, shortened: as §2

[18] = species: Cavia porcellus; experiment: In vitro inhibition of SRS-A-induced contractions in guinea pig ileum; assay type: functional
[19] = system: Cavia porcellus; experiment: In vivo inhibition of leukotriene-induced bronchoconstriction in guinea pigs, was determined, by administering compound by aerosol route, after 17 min; assay type: functional, organism-based
Procedure, shortened: as §2

[20] = system: Cavia porcellus; experiment: In vivo inhibition of leukotriene-induced bronchoconstriction in guinea pigs, was determined, by administering compound by aerosol route, after 14 min; assay type: functional, organism-based
Procedure, shortened: as §2

[21] = system: Cavia porcellus; experiment: In vivo inhibition of leukotriene-induced bronchoconstriction in guinea pigs, was determined, by administering compound by aerosol route, after 77 min; assay type: functional, organism-based
Procedure, shortened: as §2

[22] = system: Cavia porcellus; experiment: In vivo inhibition of leukotriene-induced bronchoconstriction in guinea pigs, was determined, by administering 10 mg/kg of compound intravenously.;This compound caused bronchoconstriction; bc = Compound caused bronchoconstriction; assay type: functional, organism-based; parameters: dose 10 mg/kg
Procedure, shortened: as §1

[23] = system: Cavia porcellus; experiment: In vivo inhibition of leukotriene-induced bronchoconstriction in guinea pigs, was determined, by administering compound by aerosol route, after 49 min; assay type: functional, organism-based
Procedure, shortened: as §2

[24] = species: Cavia porcellus; experiment: Inhibitory potency against leukotriene D4 (LTD) induced bronchoconstriction in guinea pigs; assay type: functional, organism-based
Procedure, shortened: as §3

[25] = system: Cavia porcellus; experiment: In vivo inhibition of leukotriene-induced bronchoconstriction in guinea pigs, was determined, by administering compound by aerosol route, after 73 min; assay type: functional, organism-based
Procedure, shortened: as §2

[26] = species: Cavia porcellus; experiment: Inhibitory potency against leukotriene C4 (LTC) induced bronchoconstriction in guinea pigs; assay type: functional, organism-based
Procedure, shortened: as §3

[27] = system: Cavia porcellus; experiment: In vivo inhibition of leukotriene-induced bronchoconstriction in guinea pigs, was determined, by administering compound by aerosol route, after 30 min; assay type: functional, organism-based
Procedure, shortened: as §2

[28] = system: Cavia porcellus; experiment: In vivo inhibition of leukotriene-induced bronchoconstriction in guinea pigs, was determined, by administering compound by aerosol route, after 45 min; assay type: functional, organism-based
Procedure, shortened: as §2

[29] = system: Cavia porcellus; experiment: In vivo inhibition of leukotriene-induced bronchoconstriction in guinea pigs, was determined, by administering 10 mg/kg of compound intravenously.; assay type: functional; details: route intravenous
Procedure, shortened: as §1

[30] = system: Cavia porcellus; experiment: In vivo inhibition of leukotriene-induced bronchoconstriction in guinea pigs, was determined, by administering compound by aerosol route, after 90 min; assay type: functional, organism-based
Procedure, shortened: as §2

SMILES | IC50 [1] | inhibition in vivo at 10 mg/kg [2] | IC50 [4] | IC50 [6] | IC50 [7] | further results
CCCc1c(OCCCCCOc2ccc3ccc(OCC(=O)O)cc3c2C(C)=O)ccc(C(C)=O)c1O | 0.2 µM | 60% |  |  |  | IC50 [3]: 0.14 % conc
CCCc1c(OCCCCCOc2c(C(C)=O)ccc(OCCCC(=O)O)c2CCC)ccc(C(C)=O)c1O | 1 µM | 92% | 0.01 % conc | 0.9 % conc | > 1 % conc | IC50 [5]: 0.16 % conc; IC50 [8]: 0.01 % conc; IC50 [9]: 0.57 % conc
CCCc1c(OCCCOc2ccc3ccc(OCC(=O)O)cc3c2C(C)=O)ccc(C(C)=O)c1O | 0.2 µM | 90% | 0.02 % conc | > 1 % conc | > 1 % conc | IC50 [10]: 0.02 % conc; IC50 [5]: 0.22 % conc; IC50 [9]: 0.32 % conc
CCCc1c(OCCCOc2ccc3ccc(OCCCC(=O)O)cc3c2C(C)=O)ccc(C(C)=O)c1O | 0.08 µM | 93% |  |  |  | IC50 [11]: 0.61 % conc
CCCc1c(OCCCOc2cccc(OCC(=O)O)c2)ccc(C(C)=O)c1O | 0.5 µM | 64% |  |  |  | IC50 [12]: 0.07 % conc
CCCc1c(OCCCCCOc2c(C(C)=O)ccc(OCC(=O)O)c2CCC)ccc(C(C)=O)c1O | 0.1 µM | 73% | 0.02 % conc | > 1 % conc | 1 % conc | IC50 [5]: 0.11 % conc; IC50 [13]: 0.02 % conc; IC50 [9]: 0.13 % conc
CCCc1c(OCCOCCOc2c(C(C)=O)ccc(OCCCCCC(=O)O)c2CCC)ccc(C(C)=O)c1O | 0.2 µM | 91% |  |  |  | IC50 [14]: 1 % conc
CCCc1c(OCCCOCCCOc2c(C(C)=O)ccc(OCCCC(=O)O)c2CCC)ccc(C(C)=O)c1O | 0.2 µM | 93% | 0.01 % conc | > 1 % conc | 1 % conc | IC50 [5]: 0.15 % conc; IC50 [15]: 0.01 % conc; IC50 [9]: 0.19 % conc
CCCc1c(OCCCOc2c(C(C)=O)ccc(OCCCC(=O)O)c2CCC)ccc(C(C)=O)c1O | 0.2 µM | 97% |  |  |  | IC50 [16]: 0.18 % conc
CCCc1c(OCCOCCOCCOc2c(C(C)=O)ccc(OCC(=O)O)c2CCC)ccc(C(C)=O)c1O |  | 85% | 0.04 % conc | 0.8 % conc | > 1 % conc | IC50 [5]: 0.36 % conc; IC50 [17]: 0.04 % conc; IC50 [18]: 1 µM; IC50 [9]: 0.19 % conc
CCCc1c(OCCOCCOc2c(C(C)=O)ccc(OCCCC(=O)O)c2CCC)ccc(C(C)=O)c1O | 0.1 µM | 91% |  |  |  | IC50 [19]: 0.22 % conc
CCCc1c(OCCOCCOc2c(C(C)=O)ccc(OCC(=O)O)c2CCC)ccc(C(C)=O)c1O | 0.2 µM | 86% |  |  |  | IC50 [20]: 0.02 % conc
CCCc1c(OCC(O)COc2ccc3c(=O)cc(C(=O)O)oc3c2CCC)ccc(C(C)=O)c1O (configuration not stated) [FPL-55712] |  | 98% | 0.79 % conc | > 1 % conc | > 1 % conc | IC50 [5]: > 3 % conc; IC50 [9]: 0.5 % conc; IC50 [21]: 0.79 % conc
CCCc1c(OCCCOc2ccc3ccc(OCC(=O)O)cc3c2)ccc(C(C)=O)c1O | 0.3 µM |  |  |  |  | inhibition [22]: inactive; IC50 [23]: 0.46 % conc
CCCc1c(OCCCOc2c(C(C)=O)ccc(OCCCCCC(=O)O)c2CCC)ccc(C(C)=O)c1O | 1 µM | 91% |  |  |  | IC50 [13]: 0.02 % conc
CCCc1c(OCCOCCOCCOCCOc2c(C(C)=O)ccc(OCC(=O)O)c2CCC)ccc(C(C)=O)c1O |  | 90% | 0.04 % conc | 0.8 % conc | > 1 % conc | IC50 [24]: 0.18 % conc; IC50 [25]: 0.04 % conc; IC50 [18]: 0.3 µM; IC50 [26]: 1.3 % conc
CCCc1c(OCCCOCCCOc2c(C(C)=O)ccc(OCC(=O)O)c2CCC)ccc(C(C)=O)c1O | 0.4 µM | 91% |  |  |  | IC50 [27]: 0.1 % conc
CCCc1c(OCCOCCOCCOc2c(C(C)=O)ccc(OCCCC(=O)O)c2CCC)ccc(C(C)=O)c1O |  | 57% |  |  |  | IC50 [14]: 1 % conc; IC50 [18]: 0.5 µM
CCCc1c(OCCCCOCCCCOc2c(C(C)=O)ccc(OCC(=O)O)c2CCC)ccc(C(C)=O)c1O | 0.5 µM | 54% |  |  |  | IC50 [28]: 0.1 % conc
CCCc1c(OCCCOc2ccc3ccc(OCCCC(=O)O)cc3c2)ccc(C(C)=O)c1O | 5 µM |  |  |  |  | IC50 [14]: 1 % conc; inhibition in vivo at 10 mg/kg [29]: 75%
CCCc1c(OCCCOc2c(C(C)=O)ccc(OCC(=O)O)c2CCC)ccc(C(C)=O)c1O | 2 µM | 95% |  |  |  | IC50 [30]: 0.07 % conc
